Measurements: ChEMBL document CHEMBL1140583, “A polyacetylene compound from herbal medicine regulates genes associated with thrombosis in endothelial cells” (2007)

Legend:
Assay type in all cases: functional, Homo sapiens
HUVEC [1] = assay: Increase in TI-PARP gene expression in HUVEC at 5 ug/ml after 4 hrs relative to control
HUVEC [2] = assay: Increase in COX2 gene expression in HUVEC at 5 ug/ml after 4 hrs relative to control
HUVEC [3] = assay: Increase in SerpinB2 gene expression in HUVEC at 5 ug/ml after 4 hrs relative to control
Summary of the method: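 HUVEC exposed to the purified compound at 5 μg/ml. SerpinB2 mRNA quantified by real-time RT-PCR against untreated control HUVEC, reported as log2 relative quantity (log2RQ). The same SerpinB2 RT-PCR read-out guided activity-based fractionation of the herbal extract.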

HUVEC [4] = assay: Increase in CYP450, family 1, subfamily B, polypeptide 1 gene expression in HUVEC at 5 ug/ml after 4 hrs relative to control
HUVEC [5] = assay: Increase in solute carrier family 7, member 11 gene expression in HUVEC at 5 ug/ml after 4 hrs relative to control
HUVEC [6] = assay: Decrease in zinc finger and BTB domain containing 16 gene expression in HUVEC at 5 ug/ml after 4 hrs relative to control
HUVEC [7] = assay: Decrease in ATP-binding cassette, subfamily G, member 1 gene expression in HUVEC at 5 ug/ml after 4 hrs relative to control
HUVEC [8] = assay: Decrease in perlecan gene expression in HUVEC at 5 ug/ml after 4 hrs relative to control
HUVEC [9] = assay: Decrease in mesenchyme homebox2 gene expression in HUVEC at 5 ug/ml after 4 hrs relative to control
HUVEC [10] = assay: Decrease in AT rich interactive domain 1A gene expression in HUVEC at 5 ug/ml after 4 hrs relative to control

C/C=C/C#CC#C/C=C/CCC(CCOC(C)=O)OC(C)=O (stereo not given)
Fold change (HUVEC [1]): 2.3
Fold change (HUVEC [2]): 2
Fold change (HUVEC [3]): 2
Fold change (HUVEC [4]): 6.5
Fold change (HUVEC [5]): 2.3
Fold change (HUVEC [6]): -2
Fold change (HUVEC [7]): -1.9
Fold change (HUVEC [8]): -1.7
Fold change (HUVEC [9]): -2.1
Fold change (HUVEC [10]): -1.9
